Measurements reported in ChEMBL document CHEMBL1131019, “Minimal-size, constrained corticotropin-releasing factor agonists with i-(i+3) Glu-Lys and Lys-Glu bridges” (1998).
Several values for one entry are separate records, joined by “and”; a condition that tells them apart may be missing. Identical values can stand only once. Square brackets hold non-standard residues; d marks the D form. Peptide text beside a SMILES is read from it. Nle = CCCC[C@H](N)C(=O)O

Species on record: Rattus norvegicus
Assay: In vitro for agonist activity by measuring release of ACTH by rat pituitary cells in culture relative to human Corticotropin-Releasing factor (CRF)
Assay type: functional, Pituitary gland cell
Summary of the method: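 Male Sprague–Dawley rat anterior pituitary cells, collagenase-dissociated, plated at 0.16 × 10⁶ cells/well in 2% FBS medium. After 3 days, washed into 0.1% BSA medium, preincubated 1 h, washed again, then exposed to peptide for 3 h. Medium ACTH measured by radioimmunoassay.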

Structure (SMILES)	Potency
CC[C@H](C)[C@H](NC(=O)[C@H](CO)NC(=O)[C@H](CC(C)C)NC(=O)[C@H](CO)NC(=O)[C@@H]1CCCN1C(C)=O)C(=O)N[C@@H](CC(=O)O)C(=O)N[C@@H](CC(C)C)C(=O)N[C@H](C(=O)N[C@H](Cc1ccccc1)C(=O)N[C@@H](Cc1c[nH]cn1)C(=O)N[C@@H](CC(C)C)C(=O)N[C@@H](CC(C)C)C(=O)N[C@@H](CCCN=C(N)N)C(=O)N[C@H](C(=O)N[C@@H](CC(C)C)C(=O)N[C@@H](CC(C)C)C(=O)N[C@@H](CCC(=O)O)C(=O)N[C@@H](CC(C)C)C(=O)N[C@@H](C)C(=O)N[C@@H](CCCN=C(N)N)C(=O)N[C@H](C(=O)N[C@@H](CCC(N)=O)C(=O)N[C@@H](CO)C(=O)N[C@@H](CCC(N)=O)C(=O)N[C@@H](CCCN=C(N)N)C(=O)N[C@@H](CCC(=O)O)C(=O)N1C(=O)[C@H](CCC(=O)O)NC(=O)[C@H](C)NC(=O)[C@@H](N)CCC(=O)NCCCC[C@H]1C(=O)N[C@@H](CC(N)=O)C(=O)N[C@@H](CCCN=C(N)N)C(=O)N[C@H](C(=O)N[C@H](C(=O)N[C@@H](Cc1ccccc1)C(=O)N[C@@H](CC(=O)O)C(=O)N[C@@H](CO)C(=O)N[C@H](C(N)=O)C(C)C)[C@@H](C)CC)[C@@H](C)CC)[C@@H](C)O)[C@@H](C)O)[C@@H](C)O	3.8
CCCC[C@H](NC(=O)[C@H](CCC(=O)O)NC(=O)[C@H](CC(C)C)NC(=O)[C@H](CCCC)NC(=O)[C@H](CCC(=O)O)NC(=O)[C@H](CCCN=C(N)N)NC(=O)[C@H](CC(C)C)NC(=O)[C@H](CC(C)C)NC(=O)[C@H](Cc1c[nH]cn1)NC(=O)[C@@H](Cc1ccccc1)NC(=O)[C@@H](NC(=O)[C@H](CC(C)C)NC(=O)[C@H](CC(=O)O)NC(=O)[C@H](CC(C)C)NC(=O)[C@H](CO)NC(=O)[C@@H](NC(=O)[C@@H]1CCCN1C(=O)[C@@H]1CCCN1C(C)=O)[C@@H](C)CC)[C@@H](C)O)C(=O)N[C@@H](C)C(=O)N[C@@H](CCCCN)C(=O)N[C@@H](C)C(=O)N[C@@H](CCC(=O)O)C(=O)N[C@@H](CCC(N)=O)C(=O)N[C@@H](CCC(=O)O)C(=O)N[C@@H](C)C(=O)N[C@@H](CCC(=O)O)C(=O)N[C@@H](CCC(N)=O)C(=O)N[C@@H](C)C(=O)N[C@@H](C)C(=O)N[C@@H](CC(C)C)C(=O)N[C@@H](CC(N)=O)C(=O)N[C@@H](CCCN=C(N)N)C(=O)N[C@@H](CC(C)C)C(=O)N[C@@H](CC(C)C)C(=O)N[C@@H](CC(C)C)C(=O)N[C@@H](CCC(=O)O)C(=O)N[C@@H](CCC(=O)O)C(=O)N[C@@H](C)C(N)=O	1.3
CCCC[C@H](NC(=O)[C@H](CCCN=C(N)N)NC(=O)[C@H](CC(C)C)NC(=O)[C@H](CC(C)C)NC(=O)[C@H](CCC(=O)O)NC(=O)[C@H](CC(C)C)NC(=O)[C@H](CC(C)C)NC(=O)[C@H](CC(C)C)NC(=O)[C@H](CC(=O)O)NC(=O)[C@@H](NC(=O)[C@H](CO)NC(=O)[C@@H](NC(=O)[C@@H]1CCCN1C(=O)[C@@H]1CCCN1C(=O)CNC(=O)[C@H](CCC(=O)O)NC(=O)[C@@H]1CCCN1)[C@@H](C)CC)[C@@H](C)CC)C(=O)N[C@@H](CCCC)C(=O)N[C@H](C(=O)N[C@@H](CCC(=O)O)C(=O)N[C@H](C(=O)N[C@@H](CCC(=O)O)C(=O)N[C@@H](CCCCN)C(=O)N[C@@H](CCC(N)=O)C(=O)N[C@@H](CCC(=O)O)C(=O)N[C@@H](CCCCN)C(=O)N[C@@H](CCC(=O)O)C(=O)N[C@@H](CCCCN)C(=O)N[C@H](CCC(=O)O)C(=O)N[C@H](CCC(N)=O)C(=O)N[C@H](C)C(=O)N[C@H](CCCCN)C(=O)N[C@H](CC(N)=O)C(=O)N[C@H](CC(N)=O)C(=O)N[C@H](CCCN=C(N)N)C(=O)N[C@H](CC(C)C)C(=O)N[C@H](CC(C)C)C(=O)N[C@H](CC(C)C)C(=O)N[C@H](CC(=O)O)C(=O)N[C@@H](C(=O)N[C@@H](C(N)=O)[C@H](C)CC)[C@H](C)O)[C@@H](C)CC)[C@@H](C)CC	0.53 and 0.54
CCCC[C@H](NC(=O)[C@H](CCC(=O)O)NC(=O)[C@H](CC(C)C)NC(=O)[C@H](CCCC)NC(=O)[C@H](CCC(=O)O)NC(=O)[C@H](CCCN=C(N)N)NC(=O)[C@H](CC(C)C)NC(=O)[C@H](CC(C)C)NC(=O)[C@H](Cc1c[nH]cn1)NC(=O)[C@@H](Cc1ccccc1)NC(=O)[C@@H](NC(=O)[C@H](CC(C)C)NC(=O)[C@H](CC(=O)O)NC(=O)[C@H](CC(C)C)NC(=O)[C@H](CO)NC(=O)[C@@H](NC(=O)[C@@H]1CCCN1C(=O)[C@@H]1CCCN1C(C)=O)[C@@H](C)CC)[C@@H](C)O)C(=O)N[C@@H](C)C(=O)N[C@@H](CCCCN)C(=O)N[C@@H](C)C(=O)N[C@@H](CCC(=O)O)C(=O)N[C@@H](CCC(N)=O)C(=O)N[C@@H](CCC(=O)O)C(=O)N[C@@H](C)C(=O)N[C@@H](CCC(=O)O)C(=O)N1C(=O)[C@H](C)NC(=O)[C@H](C)NC(=O)[C@@H](N)CCC(=O)NCCCC[C@H]1C(=O)N[C@@H](CC(N)=O)C(=O)N[C@@H](CCCN=C(N)N)C(=O)N[C@@H](CC(C)C)C(=O)N[C@@H](CC(C)C)C(=O)N[C@@H](CC(C)C)C(=O)N[C@@H](CCC(=O)O)C(=O)N[C@@H](CCC(=O)O)C(=O)N[C@@H](C)C(N)=O	7.5
CCCC[C@H](NC(=O)[C@H](CCC(=O)O)NC(=O)[C@H](CC(C)C)NC(=O)[C@H](CCCC)NC(=O)[C@H](CCC(=O)O)NC(=O)[C@H](CCCN=C(N)N)NC(=O)[C@H](CC(C)C)NC(=O)[C@H](CC(C)C)NC(=O)[C@H](Cc1c[nH]cn1)NC(=O)[C@H](Cc1ccccc1)NC(=O)[C@@H](NC(=O)[C@H](CC(C)C)NC(=O)[C@H](CC(=O)O)NC(=O)[C@H](CC(C)C)NC(C)=O)[C@@H](C)O)C(=O)N[C@@H](C)C(=O)N[C@@H](CCCCN)C(=O)N[C@@H](C)C(=O)N[C@@H](CCC(=O)O)C(=O)N[C@@H](CCC(N)=O)C(=O)N[C@@H](CCC(=O)O)C(=O)N[C@@H](C)C(=O)N[C@@H](CCC(=O)O)C(=O)N[C@@H](CCC(N)=O)C(=O)N[C@@H](C)C(=O)N[C@@H](C)C(=O)N[C@@H](CC(C)C)C(=O)N[C@@H](CC(N)=O)C(=O)N[C@@H](CCCN=C(N)N)C(=O)N[C@@H](CC(C)C)C(=O)N[C@@H](CC(C)C)C(=O)N[C@@H](CC(C)C)C(=O)N[C@@H](CCC(=O)O)C(=O)N[C@@H](CCC(=O)O)C(=O)N[C@@H](C)C(N)=O (Ac-LDLTFHLLRE[Nle]LE[Nle]AKAEQEAEQAALNRLLLEEA-NH2)	0.004
CCCC[C@H](NC(=O)[C@H](CCC(=O)O)NC(=O)[C@@H](NC(=O)[C@H](CCCC)NC(=O)[C@H](CC(N)=O)NC(=O)[C@H](CCCN=C(N)N)NC(=O)[C@H](CC(C)C)NC(=O)[C@H](CC(C)C)NC(=O)[C@H](Cc1c[nH]cn1)NC(=O)[C@@H](Cc1ccccc1)NC(=O)[C@@H](NC(=O)[C@H](CC(C)C)NC(=O)[C@H](CC(=O)O)NC(=O)[C@@H](NC(=O)[C@H](CO)NC(=O)[C@@H](NC(=O)[C@@H]1CCCN1C(=O)[C@@H]1CCCN1C(=O)[C@H](CC(=O)O)NC(=O)[C@H](CC(=O)O)NC(=O)[C@@H](N)CC(N)=O)[C@@H](C)CC)[C@@H](C)CC)[C@@H](C)O)[C@@H](C)CC)C(=O)N[C@@H](C)C(=O)N[C@@H](CCCN=C(N)N)C(=O)N[C@H](C(=O)N[C@@H](CCC(=O)O)C(=O)N[C@@H](CC(N)=O)C(=O)N[C@@H](CCC(=O)OC)C(=O)N[C@@H](CCCN=C(N)N)C(=O)N[C@@H](CCC(=O)O)C(=O)N[C@@H](CCC(=O)O)C(=O)N[C@@H](C)C(=O)NCC(=O)N[C@@H](CCCCN)C(=O)N[C@@H](CC(N)=O)C(=O)N[C@@H](CCCN=C(N)N)C(=O)N[C@@H](CCCCN)C(=O)N[C@@H](Cc1ccc(O)cc1)C(=O)N[C@@H](CC(C)C)C(=O)N[C@@H](CC(=O)O)C(=O)N[C@@H](CCC(=O)O)C(=O)N[C@H](C(N)=O)C(C)C)[C@@H](C)CC	1.1
CC[C@H](C)[C@H](NC(=O)[C@H](CO)NC(=O)[C@H](CC(C)C)NC(=O)[C@H](CO)NC(=O)[C@H]1CCCN1C(=O)[C@H](CC(N)=O)NC(=O)[C@@H](N)CC(=O)O)C(=O)N[C@@H](CC(=O)O)C(=O)N[C@@H](CC(C)C)C(=O)N[C@H](C(=O)N[C@@H](Cc1ccccc1)C(=O)N[C@@H](Cc1c[nH]cn1)C(=O)N[C@@H](CC(C)C)C(=O)N[C@@H](CC(C)C)C(=O)N[C@@H](CCCN=C(N)N)C(=O)N[C@H](C(=O)N[C@@H](CC(C)C)C(=O)N[C@@H](CC(C)C)C(=O)N[C@@H](CCC(=O)O)C(=O)N[C@@H](CC(C)C)C(=O)N[C@@H](C)C(=O)N[C@@H](CCCN=C(N)N)C(=O)N[C@H](C(=O)N[C@@H](CCC(N)=O)C(=O)N[C@@H](CO)C(=O)N[C@@H](CCC(N)=O)C(=O)N[C@@H](CCCN=C(N)N)C(=O)N[C@@H](CCC(=O)O)C(=O)N[C@@H](CCCN=C(N)N)C(=O)N[C@@H](C)C(=O)N[C@@H](CCC(=O)O)C(=O)N[C@@H](CCC(N)=O)C(=O)N[C@@H](CC(N)=O)C(=O)N[C@@H](CCCN=C(N)N)C(=O)N[C@H](C(=O)N[C@H](C(=O)N[C@@H](Cc1ccccc1)C(=O)N[C@@H](CC(=O)O)C(=O)N[C@@H](CO)C(=O)N[C@H](C(N)=O)C(C)C)[C@@H](C)CC)[C@@H](C)CC)[C@@H](C)O)[C@@H](C)O)[C@@H](C)O (stereo in doubt; 37)	2.9
CC[C@H](C)[C@H](NC(=O)[C@H](CO)NC(=O)[C@H](CC(C)C)NC(=O)[C@H](CO)NC(=O)[C@H]1CCCN1C(=O)[C@H](CC(N)=O)NC(=O)[C@@H](N)CC(=O)O)C(=O)N[C@@H](CC(=O)O)C(=O)N[C@@H](CC(C)C)C(=O)N[C@H](C(=O)N[C@@H](Cc1ccccc1)C(=O)N[C@@H](Cc1c[nH]cn1)C(=O)N[C@@H](CC(C)C)C(=O)N[C@@H](CC(C)C)C(=O)N[C@@H](CCCN=C(N)N)C(=O)N[C@H](C(=O)N[C@@H](CC(C)C)C(=O)N[C@@H](CC(C)C)C(=O)N[C@@H](CCC(=O)O)C(=O)N[C@@H](CC(C)C)C(=O)N[C@@H](C)C(=O)N[C@@H](CCCN=C(N)N)C(=O)N[C@H](C(=O)N[C@@H](CCC(N)=O)C(=O)N[C@@H](CO)C(=O)N[C@@H](CCC(N)=O)C(=O)N[C@@H](CCCN=C(N)N)C(=O)N[C@@H](CCC(=O)O)C(=O)N[C@@H](CCCN=C(N)N)C(=O)N[C@@H](C)C(=O)N[C@@H](CCC(=O)O)C(=O)N[C@@H](CCC(N)=O)C(=O)N[C@@H](CC(N)=O)C(=O)N[C@@H](CCCN=C(N)N)C(=O)N[C@H](C(=O)N[C@H](C(=O)N[C@@H](Cc1ccccc1)C(=O)N[C@@H](CC(=O)O)C(=O)N[C@@H](CO)C(=O)N[C@H](C(N)=O)C(C)C)[C@@H](C)CC)[C@@H](C)CC)[C@@H](C)O)[C@@H](C)O)[C@@H](C)O (stereo in doubt; 36)	3.1
